The target in assay [1] is T1, Histone deacetylase 7 (Homo sapiens) (UniProt Q8WUI4).
T1 sequence (whole entry): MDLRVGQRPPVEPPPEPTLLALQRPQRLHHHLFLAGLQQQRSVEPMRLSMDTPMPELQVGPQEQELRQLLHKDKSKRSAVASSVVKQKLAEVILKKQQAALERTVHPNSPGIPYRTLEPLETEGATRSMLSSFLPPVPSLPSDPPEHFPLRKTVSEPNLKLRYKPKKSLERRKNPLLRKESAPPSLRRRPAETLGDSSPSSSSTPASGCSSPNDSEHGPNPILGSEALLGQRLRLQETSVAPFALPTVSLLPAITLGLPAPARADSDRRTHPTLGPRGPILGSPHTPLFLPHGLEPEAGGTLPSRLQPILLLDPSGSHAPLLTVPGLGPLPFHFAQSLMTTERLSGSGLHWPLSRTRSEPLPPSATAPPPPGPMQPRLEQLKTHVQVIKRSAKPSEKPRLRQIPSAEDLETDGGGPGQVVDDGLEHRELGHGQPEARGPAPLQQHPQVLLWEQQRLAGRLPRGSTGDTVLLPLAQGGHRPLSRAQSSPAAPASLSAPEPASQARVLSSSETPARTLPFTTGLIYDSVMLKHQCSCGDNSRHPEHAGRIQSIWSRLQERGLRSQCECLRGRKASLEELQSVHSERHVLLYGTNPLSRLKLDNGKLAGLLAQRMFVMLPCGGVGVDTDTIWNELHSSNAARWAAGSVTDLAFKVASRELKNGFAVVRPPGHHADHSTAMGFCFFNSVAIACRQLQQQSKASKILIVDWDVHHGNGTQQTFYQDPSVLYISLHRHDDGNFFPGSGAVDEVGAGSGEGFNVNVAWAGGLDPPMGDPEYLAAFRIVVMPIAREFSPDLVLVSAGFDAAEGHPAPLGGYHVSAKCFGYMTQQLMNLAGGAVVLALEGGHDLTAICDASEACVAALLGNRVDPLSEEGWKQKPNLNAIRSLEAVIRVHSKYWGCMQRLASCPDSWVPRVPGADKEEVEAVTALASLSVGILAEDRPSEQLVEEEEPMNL
The assay is described as follows: Inhibition of HDAC7 (unknown origin) using Abz-SRGGK(STFA)FRR-NH2 as substrate at 6 to 20000 nM preincubated for 5 mins followed by substrate addition and measured every 30 secs for 30 mins by continuous fluorescence based assay. To be noted: dose 6-20000 nM, time 35.0 min. In short, it runs like this:
(§1)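 Continuous fluorescence assay in 20 mM HEPES pH 7.4, 140 mM NaCl, 10 mM KCl, 1 mM TCEP, 0.2 mg/mL BSA, 3% DMSO final. Enzyme (HDAC4 5 nM, HDAC5 10 nM, HDAC7 5 nM, HDAC9 20 nM) preincubated with inhibitor at room temperature. HDAC10 (5 nM) instead in 20 mM HEPES pH 7.4, 0.5 mg/mL BSA. Initial slope used as activity.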

For assay [2], the target named is Histone deacetylase 4 (Homo sapiens) (UniProt P56524). The assay is described as follows: Inhibition of HDAC4 (unknown origin) using Abz-SRGGK(STFA)FRR-NH2 as substrate at 6 to 20000 nM preincubated for 5 mins followed by substrate addition and measured every 30 secs for 30 mins by continuous fluorescence based assay. As to conditions: dose 6-20000 nM, time 35.0 min. Put shortly: as §1
Sequence of Histone deacetylase 4 (Homo sapiens) (P56524 whole entry): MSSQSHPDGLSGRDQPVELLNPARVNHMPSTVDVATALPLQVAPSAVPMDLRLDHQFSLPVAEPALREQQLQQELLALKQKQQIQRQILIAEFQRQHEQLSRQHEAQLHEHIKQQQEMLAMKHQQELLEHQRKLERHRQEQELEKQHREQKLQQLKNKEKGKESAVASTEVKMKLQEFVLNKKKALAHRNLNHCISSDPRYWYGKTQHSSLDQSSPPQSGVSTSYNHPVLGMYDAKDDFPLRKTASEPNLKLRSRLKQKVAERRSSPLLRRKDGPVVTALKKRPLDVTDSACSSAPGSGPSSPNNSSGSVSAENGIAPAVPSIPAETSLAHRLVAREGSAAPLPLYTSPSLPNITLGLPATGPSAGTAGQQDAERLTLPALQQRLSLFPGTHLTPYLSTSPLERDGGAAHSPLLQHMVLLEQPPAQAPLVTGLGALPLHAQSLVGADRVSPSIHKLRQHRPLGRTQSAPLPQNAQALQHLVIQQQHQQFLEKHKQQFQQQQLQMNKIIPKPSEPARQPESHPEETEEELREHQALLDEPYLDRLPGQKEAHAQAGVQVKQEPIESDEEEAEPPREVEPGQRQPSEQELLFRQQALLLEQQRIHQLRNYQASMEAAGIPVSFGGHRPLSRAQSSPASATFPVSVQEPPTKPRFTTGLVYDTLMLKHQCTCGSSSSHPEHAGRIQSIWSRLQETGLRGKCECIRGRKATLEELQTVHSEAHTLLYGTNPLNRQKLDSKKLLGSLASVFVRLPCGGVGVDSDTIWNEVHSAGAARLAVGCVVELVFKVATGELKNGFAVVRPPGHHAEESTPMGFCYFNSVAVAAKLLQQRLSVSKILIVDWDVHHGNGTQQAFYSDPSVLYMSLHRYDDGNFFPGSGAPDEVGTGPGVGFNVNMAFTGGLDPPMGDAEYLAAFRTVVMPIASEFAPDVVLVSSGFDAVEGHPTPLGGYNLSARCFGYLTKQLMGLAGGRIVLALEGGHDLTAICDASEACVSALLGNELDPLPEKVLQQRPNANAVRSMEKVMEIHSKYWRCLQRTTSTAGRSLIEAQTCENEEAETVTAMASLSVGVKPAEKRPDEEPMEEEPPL

The next assay deals with PC-3M-luc. As to conditions: Homo sapiens, dose 20.0 µM, time 5.0 hrs.
The target of assay [3] is Histone deacetylase 9 (Homo sapiens) (UniProt Q9UKV0). The assay is described as follows: Inhibition of HDAC9 (unknown origin) using Abz-SRGGK(STFA)FRR-NH2 as substrate at 6 to 20000 nM preincubated for 5 mins followed by substrate addition and measured every 30 secs for 30 mins by continuous fluorescence based assay. To be noted: dose 6-20000 nM, time 35.0 min. In short, it runs like this: as §1
Sequence of Histone deacetylase 9 (Homo sapiens) (Q9UKV0 whole entry): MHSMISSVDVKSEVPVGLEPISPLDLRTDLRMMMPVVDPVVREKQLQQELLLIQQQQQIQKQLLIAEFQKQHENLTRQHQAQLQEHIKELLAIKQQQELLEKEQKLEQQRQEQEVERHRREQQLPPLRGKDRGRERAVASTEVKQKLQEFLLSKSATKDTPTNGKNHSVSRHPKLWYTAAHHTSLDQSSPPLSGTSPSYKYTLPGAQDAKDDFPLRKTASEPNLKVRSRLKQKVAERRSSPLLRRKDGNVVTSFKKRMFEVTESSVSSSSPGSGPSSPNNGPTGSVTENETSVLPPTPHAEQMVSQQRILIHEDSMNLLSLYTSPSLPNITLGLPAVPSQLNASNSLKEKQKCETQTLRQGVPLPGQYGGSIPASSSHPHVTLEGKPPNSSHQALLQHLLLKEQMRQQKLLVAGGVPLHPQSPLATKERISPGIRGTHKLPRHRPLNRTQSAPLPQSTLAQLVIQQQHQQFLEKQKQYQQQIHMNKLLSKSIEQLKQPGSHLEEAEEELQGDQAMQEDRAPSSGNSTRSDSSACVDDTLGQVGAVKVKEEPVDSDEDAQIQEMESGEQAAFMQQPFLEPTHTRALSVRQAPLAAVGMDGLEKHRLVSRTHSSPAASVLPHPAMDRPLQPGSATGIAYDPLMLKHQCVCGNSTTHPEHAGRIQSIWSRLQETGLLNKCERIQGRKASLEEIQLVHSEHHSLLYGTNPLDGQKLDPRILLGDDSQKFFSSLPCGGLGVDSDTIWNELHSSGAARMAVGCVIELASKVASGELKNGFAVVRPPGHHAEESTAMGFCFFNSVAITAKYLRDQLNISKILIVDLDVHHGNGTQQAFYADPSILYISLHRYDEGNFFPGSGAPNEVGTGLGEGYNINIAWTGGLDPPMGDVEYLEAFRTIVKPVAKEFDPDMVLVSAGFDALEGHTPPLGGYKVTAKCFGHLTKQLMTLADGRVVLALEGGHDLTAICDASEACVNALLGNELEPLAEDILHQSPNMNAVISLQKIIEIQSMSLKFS

The target of assay [4] is T2, Protein deacetylase HDAC6 (Homo sapiens) (UniProt Q9UBN7).
T2 sequence (whole entry): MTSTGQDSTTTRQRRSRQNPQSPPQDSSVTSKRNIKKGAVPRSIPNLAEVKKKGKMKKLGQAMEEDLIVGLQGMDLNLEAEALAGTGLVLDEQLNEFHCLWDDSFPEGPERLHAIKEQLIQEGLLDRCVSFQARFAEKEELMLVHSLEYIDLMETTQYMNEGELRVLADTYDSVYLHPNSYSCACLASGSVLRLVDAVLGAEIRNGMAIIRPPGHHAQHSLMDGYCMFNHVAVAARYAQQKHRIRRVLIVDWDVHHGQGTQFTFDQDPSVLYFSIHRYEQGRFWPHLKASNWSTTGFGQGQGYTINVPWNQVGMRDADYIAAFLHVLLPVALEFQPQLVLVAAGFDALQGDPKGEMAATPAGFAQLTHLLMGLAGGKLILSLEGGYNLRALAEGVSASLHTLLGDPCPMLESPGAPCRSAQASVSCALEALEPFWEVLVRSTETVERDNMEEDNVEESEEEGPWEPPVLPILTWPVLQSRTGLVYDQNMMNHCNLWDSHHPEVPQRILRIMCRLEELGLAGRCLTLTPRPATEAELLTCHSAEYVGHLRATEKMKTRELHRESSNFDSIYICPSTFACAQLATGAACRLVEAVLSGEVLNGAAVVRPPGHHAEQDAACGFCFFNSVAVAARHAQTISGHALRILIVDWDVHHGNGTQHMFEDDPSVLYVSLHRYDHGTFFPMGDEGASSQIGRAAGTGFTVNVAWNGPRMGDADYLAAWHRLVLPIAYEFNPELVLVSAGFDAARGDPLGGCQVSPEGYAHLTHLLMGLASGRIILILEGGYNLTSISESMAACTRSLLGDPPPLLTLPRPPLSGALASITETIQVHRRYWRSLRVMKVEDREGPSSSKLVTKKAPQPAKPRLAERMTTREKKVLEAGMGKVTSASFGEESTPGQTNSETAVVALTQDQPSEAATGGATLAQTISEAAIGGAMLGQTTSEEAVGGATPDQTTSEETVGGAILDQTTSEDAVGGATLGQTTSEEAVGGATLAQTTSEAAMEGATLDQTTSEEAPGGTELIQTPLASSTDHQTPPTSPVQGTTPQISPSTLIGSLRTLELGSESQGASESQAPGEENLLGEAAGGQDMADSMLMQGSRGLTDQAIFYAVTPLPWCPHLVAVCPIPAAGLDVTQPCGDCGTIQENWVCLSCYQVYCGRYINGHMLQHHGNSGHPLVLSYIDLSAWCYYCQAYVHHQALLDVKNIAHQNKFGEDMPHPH
The assay is described as follows: Binding affinity to HDAC6 in human MCF7 cells assessed as target engagement by measuring rescue of PROTAC induced protein degradation at 20 uM preincubated with compound for 30 mins followed by PROTAC 4-((5-(8-(2-((2-(2,6-dioxopiperidin-3-yl)-1,3-dioxoisoindolin-4 yl)oxy)acetamido)octanamido)-2-meth …. The assay is classed as cell-based. To be noted: time 6.5 hrs.

Calls of active or inactive are those of the source. The rule behind the calls is not given here.

Regarding `CCCCN(Cc1ccc(C(=O)NO)cc1)C(=O)CCCCn1cc(COc2cccc(Cc3cnc(NC(=O)CSc4nc(C)cc(C)n4)s3)c2)nn1`, the inhibition result in assay [1], in assay [2] and in assay [3] was “inactive” in each case. Also, in the assay on PC-3M-luc, the inhibition entry is “Active”. For the same compound, the result in assay [4] was Active.
